Experimental data: article PMC12120116 (Scientific Reports, 2025)
Values joined by “and” are separate entries in the source; they are usually repeats but may differ in a detail not shown here. Equal entries are not always repeated. “Also recorded” adds a separate entry of the source.

Tests used:
[1] = Acute toxicity assay; assay type: in vivo, Artemia franciscana; details: Artemia franciscana, in vivo, pH 8.5
[2] = test system: Artemia franciscana larvae; assay: Acute toxicity assay; assay type: in vivo; details: for Mortality %: corrected, mean ± SEM; for LC1 (20% of the LC10): 20% of the LC10 at 24 h, sublethal concentration used for metabolomics; for LC10 (lethal concentration 10%): probit regression
[3] = test system: Artemia franciscana larvae; assay: Teratogenic effect; assay type: in vivo; details: for Body length: mean ± SEM
How it was run: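 Larvae came from cysts hatched 24 h in aerated ASW (pH ≅ 8.5, 28 °C). Thirty larvae were incubated in 1 mL of test-compound dilution (from DMSO stock, 0.17% DMSO, sonicated) at 25–26.5 °C for 24 h and 48 h. Ten larvae per tube had eye-to-tail length measured from images. A linear mixed-effects model (experiment as random effect) compared each treatment with time-matched ASW + 0.17% DMSO vehicle, with Dunnett adjustment.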

[4] = test system: A. franciscana larvae; assay: Untargeted LC-MS/MS metabolomics of larvae at sublethal concentrations; assay type: in vivo, Artemia franciscana
[5] = test system: A. franciscana larvae; assay: ChemRICH chemical similarity enrichment analysis of deregulated metabolites; assay type: in vivo, Artemia franciscana
[6] = test system: A. franciscana larvae; assay: Pathway enrichment analysis; assay type: in vivo, Artemia franciscana; details: sublethal concentrations (LC10 at 48 h)
[7] = test system: MCF-7 cell line; details: cited from earlier work
[8] = rodent models; cited from earlier work
[9] = test system: rodent models; details: cited from earlier work
[10] = test system: A. salina; details: 2500 mg/L (15 mM); ref 10 (Lestari et al. 2017); cited from earlier work
[11] = LC1 and LC10, 24 and 48 h, vs vehicle control

For `CCCC(CCC)C(=O)Nc1ccccc1O` [HO-AAVPA, N-(2-hydroxyphenyl)-2-propylpentanamide], the LC50 at 24 h [1] was 450 µM and 106 µg/mL, the LC50 at 48 h [1] was 320 µM and 75.8 µg/mL and the Mortality % ([2]; 0.18 mM (42.36 mg/L), 24 h) was 1.03 ± 1.15%. For the same compound, the Mortality % ([2]; 0.18 mM (42.36 mg/L), 48 h) was 16.96 ± 6.69%, the Mortality % ([2]; 0.32 mM (75.31 mg/L), 24 h) was 10.41 ± 5.92% and the Mortality % ([2]; 0.32 mM (75.31 mg/L), 48 h) was 30.34 ± 15.25%. The Mortality % ([2]; 0.56 mM (131.78 mg/L), 24 h) was 60.16 ± 18.53 %, the Mortality % ([2]; 0.56 mM (131.78 mg/L), 48 h) was 77.3 ± 13.49 % and the Mortality % ([2]; 1.00 mM (235.33 mg/L), 24 h) was 97.81 ± 1.1 %. The Mortality % ([2]; 1.00 mM (235.33 mg/L), 48 h) was 100 ± 0 %, the “LC1 (20% of the LC10)” value [2] was 0.04 mM and the “LC10 (lethal concentration 10%)” value ([2]; 48 h) was 0.13 mM and 29.49 mg/L. For the same compound, the “Toxicity compared to VPA” value ([2]; acute toxicity, 24 and 48 h) was “high toxicity; also recorded: higher toxic effects”, the Body length ([3]; 0.10 mM (23.53 mg/L), 24 h) was 0.79 ± 0.011 and the Body length ([3]; 0.10 mM (23.53 mg/L), 48 h) was 0.82 ± 0.014. For the same compound, the Body length ([3]; 0.18 mM (42.36 mg/L), 24 h) was 0.77 ± 0.007, the Body length ([3]; 0.18 mM (42.36 mg/L), 48 h) was 0.78 ± 0.015 and the Body length ([3]; 0.32 mM (75.31 mg/L), 24 h) was 0.76 ± 0.01. It also gave a Body length ([3]; 0.32 mM (75.31 mg/L), 48 h) of 0.83 ± 0.011, a Body length ([3]; 0.56 mM (131.78 mg/L), 24 h) of 0.7 ± 0.014 and a Body length ([3]; 0.56 mM (131.78 mg/L), 48 h) of 0.69 ± 0.022. The Body length ([3]; 1.00 mM (235.33 mg/L), 24 h) was 0.66 ± 0.018, the Body length ([3]; 1.00 mM (235.33 mg/L), 48 h) was 0.58 ± 0.018 and the “Teratogenicity compared to VPA” value ([3]; larvae length as morphological indicator) was “lower teratogenicity; also recorded: lower teratogenic”. For the same compound, the “Abundance of L-glutamine, L-asparagine, dihydrothymine and dihydrouracil” value [4, 11] was “did not produce any significant impact”, the “Abundance of L-serine and isobutyryl-L-carnitine” value [4, 11] was “did not produce any significant impact” and the “Oxysterols (3beta,7alpha-dihydroxy-5-cholestenoate, 3b-hydroxy-5-cholenoic acid, 7-ketodeoxycholic acid, 4alpha-carboxy-5alpha-cholesta-8-en-3beta-ol)” value ([4]; LC10) was “increased”. For the same compound, the “Abundance of some triacylglycerides (TG)” value ([4]; both concentrations, only at 24 h) was “downregulated”, the “Abundance of 7E,9E,11-Dodecatrienyl acetate” value ([4]; most notable change, vs vehicle control) was “downregulation” and the “Abundance of mintsulfide, 3beta,7alpha-Dihydroxy-5-cholestenoate and 4alpha-Carboxy-5alpha-cholesta-8-en-3beta-ol” value ([4]; vs vehicle control) was “raised the abundance”. The “Triacylglycerides cluster, abundance of metabolites” value ([5]; LC1, 24 h) was “decreased”, the “Triacylglycerides cluster, abundance of metabolites” value ([5]; LC10, 24 h) was “increased” and the “Glycerophosphocholines and glycerophosphoethanolamines clusters” value ([5]; both concentrations, 48 h) was “mixed changes”. For the same compound, the Malonyl carnitine ([5]; fatty acid esters, LC1 and LC10, 24 and 48 h) was “most sustained alterations”, the “Major deregulated / most impacted metabolic pathways” value [6] was “sphingolipid and glycerophospholipid metabolism; also recorded: glycerophospholipid and sphingolipid metabolism” and the IC50 [7] was 0.476 mM. The “Bioavailability compared to VPA” value [8] was “higher bioavailability” and the “Toxicity compared to VPA” value [9] was “lower toxicity”.
In the case of `CCCC(CCC)C(=O)O` [VPA, valproic acid], the LC50 [1] is reported as > 1000 µg/mL, the LC50 at 24 h [1] is reported as 41.1 mM and the LC50 at 48 h [1] is reported as 18.7 mM. For the same compound, the Mortality % ([2]; 3 mM (499 mg/L), 24 h) was 1.19 ± 3.15%, the Mortality % ([2]; 3 mM (499 mg/L), 48 h) was 7.06 ± 3.61% and the Mortality % ([2]; 5.4 mM (897 mg/L), 24 h) was 1.83 ± 3.66%. The Mortality % ([2]; 5.4 mM (897 mg/L), 48 h) was 4.98 ± 4.86%, the Mortality % ([2]; 9.6 mM (1595 mg/L), 24 h) was 10.08 ± 8.85% and the Mortality % ([2]; 9.6 mM (1595 mg/L), 48 h) was 26.43 ± 8.52%. It also gave a Mortality % ([2]; 16.8 mM (2792 mg/L), 24 h) of 11.11 ± 11.85%, a Mortality % ([2]; 16.8 mM (2792 mg/L), 48 h) of 29.41 ± 11.96% and a Mortality % ([2]; 30 mM (4986 mg/L), 24 h) of 35.05 ± 12.82%. It also gave a Mortality % ([2]; 30 mM (4986 mg/L), 48 h) of 62.42 ± 14.69 %, a Mortality % ([2]; 54 mM (8974 mg/L), 24 h) of 37.32 ± 15.84 % and a Mortality % ([2]; 54 mM (8974 mg/L), 48 h) of 82.22 ± 9.04 %. For the same compound, the Mortality % ([2]; 96 mM (15,954 mg/L), 24 h) was 70.18 ± 14.77 %, the Mortality % ([2]; 96 mM (15,954 mg/L), 48 h) was 96.35 ± 2.13 % and the Mortality % ([2]; 168 mM (27,920 mg/L), 24 h) was 98.85 ± 1.15 %. The Mortality % ([2]; 168 mM (27,920 mg/L), 48 h) was 100 ± 0 %, the “LC1 (20% of the LC10)” value [2] was 1.79 mM and the “Concentration at which 100% lethality was achieved” value ([2]; 48 h) was “above 96 mM”. The “LC10 (lethal concentration 10%)” value ([2]; 48 h) was 4.71 mM and 783.1 mg/L, the Body length ([3]; 3 mM (499 mg/L), 24 h) was 0.78 ± 0.008 and the Body length ([3]; 3 mM (499 mg/L), 48 h) was 0.8 ± 0.01. For the same compound, the Body length ([3]; 5.4 mM (897 mg/L), 24 h) was 0.74 ± 0.012, the Body length ([3]; 5.4 mM (897 mg/L), 48 h) was 0.77 ± 0.012 and the Body length ([3]; 9.6 mM (1595 mg/L), 24 h) was 0.69 ± 0.011. The Body length ([3]; 9.6 mM (1595 mg/L), 48 h) was 0.68 ± 0.021, the Body length ([3]; 16.8 mM (2792 mg/L), 24 h) was 0.67 ± 0.009 and the Body length ([3]; 16.8 mM (2792 mg/L), 48 h) was 0.66 ± 0.017. The Body length ([3]; 30 mM (4986 mg/L), 24 h) was 0.67 ± 0.008, the Body length ([3]; 30 mM (4986 mg/L), 48 h) was 0.64 ± 0.013 and the Body length ([3]; 54 mM (8974 mg/L), 24 h) was 0.61 ± 0.015. It also gave a Body length ([3]; 54 mM (8974 mg/L), 48 h) of 0.57 ± 0.017, a Body length ([3]; 96 mM (15,954 mg/L), 24 h) of 0.56 ± 0.011 and a Body length ([3]; 96 mM (15,954 mg/L), 48 h) of 0.54 ± 0.01. For the same compound, the Body length ([3]; 168 mM (27,920 mg/L), 24 h) was 0.52 ± 0.014, the Body length ([3]; 168 mM (27,920 mg/L), 48 h) was 0.5 ± 0.011 and the “Ceramide and glycerophosphoinositol clusters, abundance of metabolites” value ([5]; LC10, sustained up to 48 h) was “downregulates”. For the same compound, the “Lipid abundance (glycerophospholipid subclasses, linoleic acid and derivatives)” value ([5]; especially LC1, 48 h) was “increases”, the “C2-C6 acylcarnitines (fatty acid esters cluster)” value ([5]; lowest concentration (LC1)) was “positively impacts” and the “Abundance of amino acids and their derivatives” value ([5]; most metabolites of the cluster) was “upward trend”. For the same compound, the “Major deregulated / most impacted metabolic pathways” value [6] was “alanine, aspartate, and glutamate metabolism” and the Lethality [10] was 100%.
